# Measured values of several laboratories.
# Each line is one published result; the experiments were not run side by side.
# SLC6A2: Sodium-dependent noradrenaline transporter (SLC6A2, Homo sapiens, UniProt P23975)
# DNA dC->dU-editing enzyme APOBEC-3B: DNA dC->dU-editing enzyme APOBEC-3B (Homo sapiens, UniProt Q9UH17)
# FPR1: fMet-Leu-Phe receptor (FPR1, Homo sapiens, UniProt P21462)
# MC4R: Melanocortin receptor 4 (MC4R, Homo sapiens, UniProt P32245)
# NQO2: Ribosyldihydronicotinamide dehydrogenase [quinone] (NQO2, Homo sapiens, UniProt P16083)
Compound,target,assay,system,setting,inhibition [%]
Clc1ccc(C(c2ccccc2)c2nnnn2CCCCN2CCC(CCCc3ccccc3)CC2)cc1 (centres unmarked),SLC6A2,"transporter uptake, inhibitor",HEK293,1 µM,84.1
CC/C(=N\NC(=O)NCc1cccc(O)c1)c1ccc(O)c(C)c1O,"Fibroblast growth factor receptor 4 (FGFR4, Homo sapiens, UniProt P22455, N535K)","enzyme activity, inhibitor",,0.1 µM,3.1
Fc1ccc(C(c2ccc(F)cc2)c2nnnn2CCCCN2CCC(Cc3ccccc3)CC2)cc1,SLC6A2,"transporter uptake, inhibitor",HEK293,1 µM,81
COc1cc(/C=C/C(=O)CC(=O)/C=C/c2ccc(O)c(OC)c2)ccc1O,DNA dC->dU-editing enzyme APOBEC-3B,"enzyme activity, inhibitor, fluorescence",,100 µM,75.2
Cc1oc2cc(OC(=O)c3ccco3)ccc2c(=O)c1-c1nc2ccccc2n1C,FPR1,"calcium signal, antagonist",,50 µM,100
Fc1ccc(C(c2ccc(F)cc2)c2nnnn2CCCN2CCC(CCCc3ccccc3)CC2)cc1,SLC6A2,"transporter uptake, inhibitor",HEK293,1 µM,23.8
CCN(Cc1ccccc1C(F)(F)F)C(=O)C1CCN(S(=O)(=O)c2ccc3[nH]ncc3c2)CC1,"Cysteinyl leukotriene receptor 1 (CYSLTR1, Homo sapiens, UniProt Q9Y271)","ligand displacement, radioligand",,10 µM,38
CC(=O)N[C@H]1CSSC[C@@H](C(=O)N[C@H](Cc2c[nH]c3ccccc23)C(N)=O)NC(=O)[C@H](Cc2ccccc2)NC(=O)[C@H](CCCNC(=N)N)NC1=O,MC4R,"ligand displacement, radioligand",,"10 µM, 40 min",0
OCC1OC(Oc2cc(O)cc(/C=C/c3ccc(O)cc3)c2)C(O)C(O)C1O (centres unmarked),DNA dC->dU-editing enzyme APOBEC-3B,"enzyme activity, inhibitor, fluorescence",,100 µM,31.5
COc1ccccc1-c1c(C(F)(F)F)oc2cc(OC(=O)C(C)C)ccc2c1=O,FPR1,"calcium signal, antagonist",,50 µM,100
c1ccc(CCC2CCN(CCCCn3nnnc3C(c3ccccc3)c3ccccc3)CC2)cc1,SLC6A2,"transporter uptake, inhibitor",HEK293,1 µM,82.8
O=C1N=C(N2CCCCN2)S/C1=C\c1ccc(F)cc1O,MC4R,"ligand displacement, radioligand",,10 µM,< 10
COc1ccccc1-c1c(C(F)(F)F)oc2cc(OC(=O)c3ccccc3)ccc2c1=O,FPR1,"calcium signal, antagonist",,50 µM,90
Nc1c(Cl)cccc1C(=O)Nc1ccccc1C(=O)O,"srtA (Staphylococcus aureus, UniProt Q2FV99)","enzyme activity, inhibitor",,200 µM,100
CC(CCC(=O)NCC(=O)O)C1CCC2C3C(O)CC4CC(O)CCC4(C)C3CC(O)C12C (centres unmarked),DNA dC->dU-editing enzyme APOBEC-3B,"enzyme activity, inhibitor, fluorescence",,100 µM,23.7
Clc1ccc(C(c2ccccc2)c2nnnn2CCCN2CCC(CCCc3ccccc3)CC2)cc1 (centres unmarked),SLC6A2,"transporter uptake, inhibitor",HEK293,1 µM,72.8
COc1ccccc1-c1c(C)oc2cc(OC(=O)c3ccco3)ccc2c1=O,FPR1,"calcium signal, antagonist",,50 µM,100
Oc1cccc(Nc2nc(-c3ccc(F)cc3F)cs2)c1,"Muscarinic acetylcholine receptor M5 (CHRM5, Homo sapiens, UniProt P08912)",cell-free assay,,10 µM,-24.9
COc1ccccc1-c1c(C(F)(F)F)oc2cc(OC(=O)c3ccco3)ccc2c1=O,FPR1,"calcium signal, antagonist",,50 µM,100
Cc1c(COc2c(F)cc(F)cc2F)c2c(n1C)C(=O)C=C(NCCCN)C2=O,NQO2,"cell-free assay, inhibitor",,1 µM,97
Fc1ccc(C(c2ccc(F)cc2)c2nnnn2CCCCN2CCN(CCCc3ccccc3)CC2)cc1,SLC6A2,"transporter uptake, inhibitor",HEK293,1 µM,86.4
COc1ccccc1-c1c(C)oc2cc(OC(=O)c3cccs3)ccc2c1=O,FPR1,"calcium signal, antagonist",,50 µM,100
Clc1ccc(C(c2ccccc2)c2nnnn2CCCCN2CCN(CC=Cc3ccccc3)CC2)cc1 (centres unmarked),SLC6A2,"transporter uptake, inhibitor",HEK293,1 µM,50.4
O=c1c(-c2ccc(O)cc2)coc2c(OC3OC(CO)C(O)C(O)C3O)c(O)ccc12 (centres unmarked),DNA dC->dU-editing enzyme APOBEC-3B,"enzyme activity, inhibitor, fluorescence",,100 µM,37.5
Cc1c(COc2c(F)cc(F)cc2F)c2c(n1C)C(=O)C=C(NCCCN(C)C)C2=O,NQO2,"enzyme activity, inhibitor",,1 µM,98
Cc1ccc(Nc2nccc(N(C)c3ccc4c(C)n(C)nc4c3)n2)cc1S(N)(=O)=O,"Serine/threonine-protein kinase Chk2 (CHEK2, Homo sapiens, UniProt O96017, R145W)","enzyme activity, inhibitor",,0.3 µM,-4
Fc1ccc(C(c2ccc(F)cc2)c2nnnn2CCCCN2CCC(Cc3ccc(Cl)c(Cl)c3)CC2)cc1,SLC6A2,"transporter uptake, inhibitor",HEK293,1 µM,75.9
CNC(=O)c1cc(Oc2ccc(NC(=O)Nc3ccc(Cl)c(C(F)(F)F)c3)cc2)ccn1,"Fibroblast growth factor receptor 1 (FGFR1, Homo sapiens, UniProt P11362, V561M)",cell-free assay,,10 µM,84
CCN1CCN(Cc2ccc(NC(=O)c3ccc(C)c(Oc4ccnc5[nH]ccc45)c3)cc2C(F)(F)F)CC1,"Serine/threonine-protein kinase 10 (STK10, Homo sapiens, UniProt O94804)","target engagement in cells, inhibitor, chemoproteomics",Huh-7,10 µM,-64.9
